Data on 2 molecules can be found in ChEMBL document CHEMBL4145530, “Design, synthesis and pharmacological evaluation of N-benzyl-piperidinyl-aryl-acylhydrazone derivatives as donepezil hybrids: Discovery of novel multi-target anti-alzheimer prototype drug candidates” (Eur J Med Chem, 2018).

Active and inactive are the calls of the source. Where only a bound is given, the exact number is not on record here.

Series [1] concerns Mus musculus. Put plainly: Antinociceptive activity in carrageenan-induced Swiss mouse model of mechanical hyperalgesia assessed as mechanical hyperalgesic index pretreated orally for 1 hr followed by carrageenan challenge by Von Frey filament assay. In kind it is functional. The essentials:
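Swiss mice were placed in wire-screen acrylic boxes 60 min before testing. Vehicle, compound or indomethacin was given orally 1 h before intraplantar carrageenan. Mechanical threshold was found by the von Frey up-and-down method, with at least 6 trials at 10 s intervals, raising filament mass until paw withdrawal. Results are given as threshold in grams; n=8.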

For series [2], the target named is Acetylcholinesterase (Electrophorus electricus) (UniProt O42275). Put plainly: Inhibition of electric eel AChE at 100 uM using acetylthiocholine iodide as substrate preincubated for 10 mins followed by substrate addition by Ellman's method relative to control. A general note: Ellman's reagent forms a yellow product with free thiols.
The subject of series [3] is Mus musculus. Kind of series: Antinociceptive activity in formalin-induced Swiss mouse model of hyperalgesia assessed as time spent licking the injected paw in last phase at […], po pretreated for 1 hr followed by formalin injection and measured at 20 to 30 mins (reference value: 135.8 +/- 10.7 secs). In kind it is functional.
Series [4] deals with SH-SY5Y. Kind of series: Neuroprotection in human SH-SY5Y cells assessed as inhibition of amyloid beta (1 to 42) oligomer-induced early neurotoxic event by measuring decrease in MTT formazan exocytosis at 10 uM after 4 hrs by microscopic method. The class given is functional, cell-based. The essentials:
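SH-SY5Y cells (3×10^4/well) were grown 24 h, then co-treated with compound and Aβ1-42 oligomers (10 µM) for 4 h at 37 °C. Medium was replaced by MTT in PBS for 2 h. Needle-like exocytosed formazan crystals on the cell surface were assessed by light microscopy. Three independent experiments.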

A short description of series [5]: Selectivity ratio of IC50 for equine serum BuChE to IC50 for electric eel AChE. The essentials:
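Ellman kinetic assay with Electrophorus electricus AChE (acetylthiocholine) and equine serum BuChE (butyrylthiocholine iodide), […]. Enzyme was preincubated 10 min with DTNB and compound in 0.1 M sodium phosphate, pH 7.4 (final DMSO <0.2%), before substrate was added. A412 was read every 12 s for 5 min at rt to give maximum velocity. IC50 is the geometric mean of 2–3 curves, each 6 concentrations in triplicate. Selectivity is IC50 BuChE/IC50 AChE.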

Series [6] relates to THP-1. Kind of series: Anti-inflammatory activity in human THP1 cells assessed as inhibition of LPS-induced TNFalpha production at 10 uM after 24 hrs by ELISA relative to control. The class given is functional. As to conditions: THP-1, 24 h. The essentials: (§1)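 Human monocytic THP-1 cells (5×10^5 cells/mL) were given LPS 1 µg/mL with or without compound at 10 µM for 24 h. Cells were spun out at 500 × g and the medium kept at −80 °C. Secreted IL-1β and TNFα were measured with high-sensitivity ELISA. Three independent experiments.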

Series [7] has as its system SH-SY5Y. Put plainly: Neuroprotection in human SH-SY5Y cells assessed as inhibition of amyloid beta (1 to 42) oligomer-induced neuronal death at 10 uM after 24 hrs by propidium iodide staining based fluorescence microscopic method. The class given is functional, cell-based. The essentials: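 After plating at 5×10^3 cells/well and growing 24 h, SH-SY5Y cells were co-exposed to compound and Aβ1-42 oligomers (10 µM) for 24 h at 37 °C. Cells were stained with propidium iodide in PBS for 10 min. Dead cells were counted by fluorescence microscopy in four fields of 50–100 cells and expressed as PI-positive/total × 100. Three independent experiments.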

The test system of series [8] is Mus musculus. Kind of series: Inhibition of serum COX2 level in Swiss mouse model of carragenan-induced paw edema at 100 mM/kg, po pretreated for 1 hr followed by carrageenan treatment measured after 3 hrs by ELISA. The class given is functional. Put shortly:
(§2)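 Swiss mice (n=8) received compound (100 mM/kg) or vehicle orally 1 h before intraplantar carrageenan; indomethacin was the positive control. Three hours later, blood was drawn from the heart under chloral hydrate anaesthesia and serum was collected. COX-1 and COX-2 protein was measured by sandwich ELISA read at 450 nm and expressed as percent COX level.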
On the technique in general: ELISA stands for enzyme-linked immunosorbent assay.

The subject of series [9] is Mus musculus. Kind of series: Anti-inflammatory activity in C57Bl/6 mouse model of amyloid beta (1 to 42) oligomer-induced neuroinflammation assessed as inhibition of microgliosis in CA1 region of ipsilateral hippocampus at 100 mg/kg, ip pretreated for 1.5 hrs followed by amyloid beta (1 to 42) oligomer addition and measured after 7 days by Iba-1 staining based assay. The class given is functional, organism-based. The essentials:
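Male C57Bl/6 mice (25–30 g) got 100 mg/kg i.p. or vehicle 1.5 h before a unilateral right-hippocampal injection of Aβ1-42 oligomers (400 pmol/0.5 µL) or PBS. The oligomers were made by diluting the DMSO stock into PBS at 40 µM and holding at 4 °C for 48 h. After 7 days, brain sections were stained for Iba-1 (antigen retrieval, fluorescent secondary) and five CA1 images per hippocampus were taken; pixel density was read, n=10.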

The subject of series [10] is THP-1. Put plainly: Anti-inflammatory activity in human THP1 cells assessed as inhibition of LPS-induced IL-1beta production at 10 uM after 24 hrs by ELISA relative to control. As to conditions: THP-1, 24 h. The class given is functional. Put shortly:
as §1

Series [11] relates to Mus musculus. Put plainly: Inhibition of serum COX1 level in Swiss mouse model of carragenan-induced paw edema at 100 mM/kg, po pretreated for 1 hr followed by carrageenan treatment measured after 3 hrs by ELISA. In kind it is functional. The essentials: as §2
For series [12], the system named is PBMC. Put plainly: cells. In kind it is ADME, cell-based. As to conditions: Homo sapiens, 6 h.
In series [13] the test system is Mus musculus. Kind of series: Toxicity in C57Bl/6 mouse model of amyloid beta (1 to 42) oligomer-induced neuroinflammation assessed as induction of neurodegeneration in CA1 region of ipsilateral hippocampus at 100 mg/kg, ip pretreated for 1.5 hrs followed by amyloid beta (1 to 42) oligomer addition and measured after 7 days by Fluoro-Jade C staining based fluorescence microscopic assay. In kind it is organism-based. As to conditions: in vivo, 168 h. Put shortly: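 C57Bl/6 male mice were dosed i.p. at 100 mg/kg 1.5 h before stereotactic right intrahippocampal Aβ1-42 oligomer injection (400 pmol/0.5 µL), with PBS as control. After 7 days, hippocampal sections were stained with Fluoro-Jade C (0.0001%) after NaOH/ethanol and permanganate steps. Five CA1 images per hippocampus were imaged under fluorescence and pixel intensity quantified, n=10.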

Chain of Acetylcholinesterase (Electrophorus electricus) (O42275 24-633 limits assumed): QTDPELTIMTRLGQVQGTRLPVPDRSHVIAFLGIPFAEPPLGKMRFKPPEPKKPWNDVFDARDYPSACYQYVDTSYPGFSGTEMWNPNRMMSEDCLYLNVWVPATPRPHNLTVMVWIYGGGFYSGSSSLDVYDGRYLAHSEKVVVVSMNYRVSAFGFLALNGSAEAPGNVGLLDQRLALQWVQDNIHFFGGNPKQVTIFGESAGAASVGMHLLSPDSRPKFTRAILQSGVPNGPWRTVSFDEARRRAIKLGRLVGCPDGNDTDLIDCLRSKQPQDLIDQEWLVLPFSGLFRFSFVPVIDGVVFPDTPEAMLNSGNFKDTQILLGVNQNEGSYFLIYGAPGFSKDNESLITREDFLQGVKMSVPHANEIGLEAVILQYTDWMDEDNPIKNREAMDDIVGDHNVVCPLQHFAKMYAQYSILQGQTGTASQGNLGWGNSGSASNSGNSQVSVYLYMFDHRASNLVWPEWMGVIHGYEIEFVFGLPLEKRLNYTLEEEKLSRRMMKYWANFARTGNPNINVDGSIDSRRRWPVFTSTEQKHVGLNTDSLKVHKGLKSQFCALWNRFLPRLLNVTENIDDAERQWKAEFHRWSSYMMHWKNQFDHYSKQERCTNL

Broadly, the inhibition is the change of the read-out against control, counted positive when it falls. Broadly, the IC50 is the midpoint of a concentration-inhibition curve. High values mean a need for much substance, low ones inhibition by little substance. Consider `O=C(N/N=C/c1ccc(Cl)cc1)c1ccc(CN2CCCC(O)C2)cc1` (centres undefined), for which the Activity_index in [1] amounted to 168.3. This molecule also registered an inhibition in series [2] of over 60%. For the same molecule, in series [3], the Time was 62.88 s. The inhibition result in series [4], in series [7] and in series [9] was “Active” in each case. For the same molecule, in series [5], the Ratio IC50 came to 1.9. Besides, the inhibition at 10 µM came out at 98% in [6] and 29% in series [10]. Moreover, the “inhibition (INH)” value in [8] stood at 42%; in [11] it was 27%. The IC50 in [12] was over 100 µM.

Regarding `O=C(N/N=C/c1ccc(F)cc1)c1ccc(CN2CCCC(O)C2)cc1` (centres undefined), the Activity_index in series [1] came out at 178.9. In addition, the Activity entry in [13] is given as “Toxic”. Also, the inhibition in [2] was over 60%. Further, in series [3], the Time is given as 24.17 s. Also, the Ratio IC50 in series [5] was 4.5. The inhibition at 10 µM in series [6] was found to be 69%; in series [10], 31%. The inhibition entry in series [7] and in [9] was “Active” each time. In addition, the “inhibition (INH)” value in series [8] was determined as 25%; in series [11], 34%. The IC50 in series [12] was over 100 µM.
